From BindingDB's records for doi:10.1021/jm970020k (Eli Lilly, 1997)
pIC50: −log10 of the molar value.

Target: Integrin alpha-IIb/beta-3 (Homo sapiens, UniProt P08514+P05106)
Assay: Inhibition of the platelet GPIIb-IIIa receptor measured as ability to attenuate ADP-induced (fibrinogen-mediated) platelet aggregation in human platelet-rich plasma (PRP)
Procedure, shortened: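 Functional GPIIb-IIIa assay in human platelet-rich plasma. Aggregation was induced with ADP and depends on fibrinogen.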

Chain of Integrin alpha-IIb/beta-3 (P05106 27-788 limits assumed): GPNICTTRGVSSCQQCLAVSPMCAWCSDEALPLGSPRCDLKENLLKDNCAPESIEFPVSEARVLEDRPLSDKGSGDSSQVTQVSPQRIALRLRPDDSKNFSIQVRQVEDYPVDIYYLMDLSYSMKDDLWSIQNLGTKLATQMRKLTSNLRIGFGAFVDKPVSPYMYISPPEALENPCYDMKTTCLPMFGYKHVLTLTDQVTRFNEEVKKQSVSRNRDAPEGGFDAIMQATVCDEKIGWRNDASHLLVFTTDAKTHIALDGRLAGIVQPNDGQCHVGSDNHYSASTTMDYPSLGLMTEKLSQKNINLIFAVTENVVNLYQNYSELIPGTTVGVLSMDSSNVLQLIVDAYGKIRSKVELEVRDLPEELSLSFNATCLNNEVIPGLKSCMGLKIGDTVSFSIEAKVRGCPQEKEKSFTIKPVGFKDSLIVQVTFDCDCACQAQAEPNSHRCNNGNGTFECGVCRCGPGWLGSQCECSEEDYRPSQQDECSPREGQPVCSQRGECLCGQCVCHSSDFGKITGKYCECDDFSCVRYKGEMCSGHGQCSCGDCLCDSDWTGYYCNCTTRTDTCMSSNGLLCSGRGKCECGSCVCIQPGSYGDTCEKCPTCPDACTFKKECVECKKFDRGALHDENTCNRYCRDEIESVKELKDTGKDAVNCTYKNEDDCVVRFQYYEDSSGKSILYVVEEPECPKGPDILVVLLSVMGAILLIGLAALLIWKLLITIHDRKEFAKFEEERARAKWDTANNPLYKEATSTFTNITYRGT
Chain of Integrin alpha-IIb/beta-3 (P08514 32-887 limits assumed): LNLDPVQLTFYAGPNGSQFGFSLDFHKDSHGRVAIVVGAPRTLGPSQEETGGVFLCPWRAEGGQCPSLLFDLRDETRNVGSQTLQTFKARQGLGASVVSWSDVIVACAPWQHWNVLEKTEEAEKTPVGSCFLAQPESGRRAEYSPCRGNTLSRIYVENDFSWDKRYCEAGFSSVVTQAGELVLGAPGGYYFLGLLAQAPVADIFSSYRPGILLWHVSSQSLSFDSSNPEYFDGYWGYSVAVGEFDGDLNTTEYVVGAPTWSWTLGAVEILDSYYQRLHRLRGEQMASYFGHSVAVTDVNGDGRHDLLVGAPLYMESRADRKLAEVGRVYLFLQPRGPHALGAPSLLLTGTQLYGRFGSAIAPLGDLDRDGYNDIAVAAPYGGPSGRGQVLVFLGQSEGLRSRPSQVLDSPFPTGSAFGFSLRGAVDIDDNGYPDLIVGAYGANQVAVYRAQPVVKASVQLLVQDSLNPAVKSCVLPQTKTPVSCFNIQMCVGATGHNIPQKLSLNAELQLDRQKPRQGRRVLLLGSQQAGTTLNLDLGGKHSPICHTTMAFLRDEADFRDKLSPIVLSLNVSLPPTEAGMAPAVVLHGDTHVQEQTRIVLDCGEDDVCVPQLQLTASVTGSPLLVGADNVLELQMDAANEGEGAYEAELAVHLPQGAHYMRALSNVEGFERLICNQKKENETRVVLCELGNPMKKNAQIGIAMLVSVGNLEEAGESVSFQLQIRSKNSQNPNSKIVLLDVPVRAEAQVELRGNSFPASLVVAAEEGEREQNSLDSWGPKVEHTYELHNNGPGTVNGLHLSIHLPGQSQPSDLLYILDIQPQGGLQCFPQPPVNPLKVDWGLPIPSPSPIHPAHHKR
Chain of Integrin alpha-IIb/beta-3 (P08514 891-1039 limits assumed): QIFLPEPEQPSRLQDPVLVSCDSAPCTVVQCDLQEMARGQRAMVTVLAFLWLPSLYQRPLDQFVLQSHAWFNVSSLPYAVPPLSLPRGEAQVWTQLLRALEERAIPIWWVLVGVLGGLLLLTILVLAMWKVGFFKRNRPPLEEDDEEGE

First: N=C(N)c1ccc2c(c1)CC(C(=O)NCCCCCCC(=O)O)O2 (stereo unspecified) [7-[(5-Carbamimidoyl-2,3-dihydro-benzofuran-2-carbonyl)-amino]-heptanoic acid]
Second: N=C(N)c1ccc2oc(C(=O)NCCCCCCC(=O)O)cc2c1 [7-[(5-Carbamimidoyl-benzofuran-2-carbonyl)-amino]-heptanoic acid]
The pIC50 of the first is 1.10 log units lower: 5.47 for the first, 6.57 for the second.

`N=C(N)c1ccc2[nH]c(C(=O)NCCCC(=O)NCC(=O)O)cc2c1` [{4-[(5-Carbamimidoyl-1H-indole-2-carbonyl)-amino]-butyrylamino}-acetic acid] and `N=C(N)c1ccc2[nH]c(C(=O)NCC(=O)NCCCC(=O)O)cc2c1` [4-{2-[(5-Carbamimidoyl-1H-indole-2-carbonyl)-amino]-acetylamino}-butyric acid] are within 0.2 log units of each other in pIC50: 4.49 for the first, 4.30 for the second.

Compared with `N=C(N)c1ccc2c(C(=O)NCCCCCCC(=O)O)c[nH]c2c1` [7-[(6-Carbamimidoyl-1H-indole-3-carbonyl)-amino]-heptanoic acid], `N=C(N)c1ccc2cc(C(=O)NCCCCCCC(=O)O)[nH]c2c1` [7-[(6-Carbamimidoyl-1H-indole-2-carbonyl)-amino]-heptanoic acid] is 0.30 log units lower in pIC50: 6.19 for the first, 5.89 for the second. The first is the more potent here.

`N=C(N)c1ccc2[nH]c(C(=O)NCc3ccc(CCC(=O)O)cc3)cc2c1` [3-(4-{[(5-Carbamimidoyl-1H-indole-2-carbonyl)-amino]-methyl}-phenyl)-propionic acid] and `N=C(N)c1ccc2[nH]c(C(=O)NCc3ccc(CC(=O)O)cc3)cc2c1` [(4-{[(5-Carbamimidoyl-1H-indole-2-carbonyl)-amino]-methyl}-phenyl)-acetic acid] are within 0.2 log units of each other in pIC50: 4.41 for the first, 4.33 for the second.

`Cc1c(C(=O)NCCCCCCC(=O)O)[nH]c2ccc(C(=N)N)cc12` [7-[(5-Carbamimidoyl-3-methyl-1H-indole-2-carbonyl)-amino]-heptanoic acid] and `N=C(N)c1ccc2[nH]c(C(=O)NCCCCCCC(=O)O)cc2c1` [7-[(5-Carbamimidoyl-1H-indole-2-carbonyl)-amino]-heptanoic acid] are within 0.2 log units of each other in pIC50: 5.39 for the first, 5.55 for the second.

First: N=C(N)c1ccc(NCC(=O)NCCCCCCC(=O)O)cc1 [7-[2-(4-Carbamimidoyl-phenylamino)-acetylamino]-heptanoic acid]
Second: N=C(N)c1cccc(NCC(=O)NCCCCCCC(=O)O)c1 [7-[2-(3-Carbamimidoyl-phenylamino)-acetylamino]-heptanoic acid]
The pIC50 of the first is higher: 4.17 for the first, less than 4.00 for the second. The first is the more potent here.

Going from `N=C(N)c1ccc2[nH]c(C(=O)NCCCCCC(=O)O)cc2c1` [6-[(5-Carbamimidoyl-1H-indole-2-carbonyl)-amino]-hexanoic acid] to `CC(CCCCCNC(=O)c1cc2cc(C(=N)N)ccc2[nH]1)C(=O)O` (stereo unspecified) [7-[(5-Carbamimidoyl-1H-indole-2-carbonyl)-amino]-2-methyl-heptanoic acid], the pIC50 rises from less than 4.00 to 4.36.

Going from `CN(CCCCCCC(=O)O)C(=O)c1cc2cc(C(=N)N)ccc2[nH]1` [7-[(5-Carbamimidoyl-1H-indole-2-carbonyl)-methyl-amino]-heptanoic acid] to `CCC(CCCCCNC(=O)c1cc2cc(C(=N)N)ccc2[nH]1)C(=O)O` (stereo unspecified) [7-[(5-Carbamimidoyl-1H-indole-2-carbonyl)-amino]-2-ethyl-heptanoic acid], the pIC50 falls from 5.52 to less than 4.00.

`N=C(N)c1ccc2sc(C(=O)NCCCCCCC(=O)O)cc2c1` [7-[(5-Carbamimidoyl-benzo[b]thiophene-2-carbonyl)-amino]-heptanoic acid] and `Cn1c(C(=O)NCCCCCCC(=O)O)cc2cc(C(=N)N)ccc21` [7-[(5-Carbamimidoyl-1-methyl-1H-indole-2-carbonyl)-amino]-heptanoic acid] are within 0.2 log units of each other in pIC50: 5.14 for the first, 5.12 for the second.

Compared with `N=C(N)c1ccc2[nH]c(C(=O)NCCCCC(CC(=O)O)c3ccccc3)cc2c1` (stereo unspecified) [7-[(5-Carbamimidoyl-1H-indole-2-carbonyl)-amino]-3-phenyl-heptanoic acid], `CC(CCCCNC(=O)c1cc2cc(C(=N)N)ccc2[nH]1)CC(=O)O` (stereo unspecified) [7-[(5-Carbamimidoyl-1H-indole-2-carbonyl)-amino]-3-methyl-heptanoic acid] is 0.24 log units higher in pIC50: 5.31 for the first, 5.55 for the second. The second is the more potent here.

First: N=C(N)c1ccc2c(C(=O)NCCCCCCC(=O)O)[nH]nc2c1 [7-[(6-Carbamimidoyl-1H-indazole-3-carbonyl)-amino]-heptanoic acid]
Second: N=C(N)c1ccc2cc(C(=O)NCCCCCCC(=O)O)oc2c1 [7-[(6-Carbamimidoyl-benzofuran-2-carbonyl)-amino]-heptanoic acid]
The pIC50 of the first is 1.71 log units higher: 6.85 for the first, 5.14 for the second.

`N=C(N)c1ccc2[nH]c(C(=O)NCCC(=O)NCCC(=O)O)cc2c1` [3-{3-[(5-Carbamimidoyl-1H-indole-2-carbonyl)-amino]-propionylamino}-propionic acid] and `CCC(CCCCNC(=O)c1cc2cc(C(=N)N)ccc2[nH]1)CC(=O)O` (stereo unspecified) [7-[(5-Carbamimidoyl-1H-indole-2-carbonyl)-amino]-3-ethyl-heptanoic acid] are within 0.2 log units of each other in pIC50: 5.44 for the first, 5.28 for the second.

Going from `CCCCCCC(CCCCNC(=O)c1cc2cc(C(=N)N)ccc2[nH]1)CC(=O)O` (stereo unspecified) [3-{4-[(5-Carbamimidoyl-1H-indole-2-carbonyl)-amino]-butyl}-nonanoic acid] to `CCCCC(CCCCNC(=O)c1cc2cc(C(=N)N)ccc2[nH]1)CC(=O)O` (stereo unspecified) [3-Butyl-7-[(5-carbamimidoyl-1H-indole-2-carbonyl)-amino]-heptanoic acid], the pIC50 rises from 4.23 to 4.60 (0.37 log units). The second is the more potent here.

First: N=C(N)c1ccc(OCC(=O)NCCCCCCC(=O)O)cc1 [7-[2-(4-Carbamimidoyl-phenoxy)-acetylamino]-heptanoic acid]
Second: N=C(N)c1ccc2oc(C(=O)NCCCCCC(=O)O)cc2c1 [6-[(5-Carbamimidoyl-benzofuran-2-carbonyl)-amino]-hexanoic acid]
The pIC50 of the first is 0.79 log units higher: 5.59 for the first, 4.80 for the second. The first is the more potent here.

Target: not listed separately
Assay: Inhibition ADP-induced (fibrinogen-mediated) platelet aggregation in human platelet-rich plasma (PRP)

Compared with `C#C[C@H](CC(=O)O)NC(=O)CCC(=O)Nc1ccc(C(=N)N)cc1` [(S)-3-[3-(4-Carbamimidoyl-phenylcarbamoyl)-propionylamino]-pent-4-ynoic acid], `N=C(N)c1ccc2oc(C(=O)NCCCCCCCC(=O)O)cc2c1` [8-[(5-Carbamimidoyl-benzofuran-2-carbonyl)-amino]-octanoic acid] is 2.89 log units lower in pIC50: 7.46 for the first, 4.57 for the second. The first is the more potent here.

`N=C(N)c1ccc2c(c1)cc(C(=O)NCCCCCCC(=O)O)n2Cc1ccccc1` [7-[(1-Benzyl-5-carbamimidoyl-1H-indole-2-carbonyl)-amino]-heptanoic acid] showed a pIC50 of 4.68.
